Screens (PubChem)
TAAR1 agonist: agonists of human TAAR1; CHO RD-HGA16 TAAR1, Fluo-8 calcium fluorescence; vehicle wells 0%, saturating PEA agonist 100%; AID 624467; activation, % at 3 µM; 360,000 tested, 0.99% active;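 active means activation above the mean activation of all test compounds in the run plus 3 SD, cut at about 38% in these data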
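Test system: RD-HGA16 (CHO) cells co-expressing Gα16 and hTAAR1 | Doses: Single dose, 3 µM | Schedule: 17-24 h seeding, 75 min 37 °C dye, 30 min RT | Evaluation: % activation from peak over basal fluorescence ratio, DMSO-to-PEA scaled | Technique: Kinetic Fluo-8 calcium fluorescence | Benchmarks: Low control DMSO, high control PEA (EC100)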
OX1R antag-1: blocks the human orexin 1 receptor. CHO/OX1R cells, Fluo-8 calcium fluorescence, orexin A. inhibition, % at 5 µM. 330,000 tested, 0.43% active. AID 434989;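 active means inhibition above its plate's threshold, mean inhibition of all tested compounds on the plate plus 3 SD, cut at about 37% in these data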;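 further: 0% = orexin A challenge wells and 100% = SB-334867-A antagonist wells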
Target sequence (O43613 whole entry, looked up): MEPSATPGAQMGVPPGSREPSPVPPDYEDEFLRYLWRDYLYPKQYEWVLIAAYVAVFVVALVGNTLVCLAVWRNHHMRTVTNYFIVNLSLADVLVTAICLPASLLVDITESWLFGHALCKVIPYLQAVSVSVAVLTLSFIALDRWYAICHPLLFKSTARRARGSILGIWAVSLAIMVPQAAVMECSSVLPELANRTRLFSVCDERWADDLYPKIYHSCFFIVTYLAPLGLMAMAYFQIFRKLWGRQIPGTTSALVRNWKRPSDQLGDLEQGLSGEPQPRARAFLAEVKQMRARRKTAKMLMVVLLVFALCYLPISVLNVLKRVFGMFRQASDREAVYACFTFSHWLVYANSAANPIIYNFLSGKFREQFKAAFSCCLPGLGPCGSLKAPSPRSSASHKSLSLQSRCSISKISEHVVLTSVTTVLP
TAAR1 antag: antagonists of human TAAR1; CHO RD-HGA16 TAAR1, Fluo-8 calcium fluorescence, antagonist; inhibition, % at 3 µM; 360,000 tested, 1.5% active; AID 624466;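 active means inhibition above a per-plate cutoff, the mean inhibition of test compounds on that plate plus 3 SD, cut at about 49% in these data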;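 further: 0% = DMSO plus EC80 beta-PEA response and 100% = DMSO alone without agonist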
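Material: CHO RD-HGA16 cells bearing hTAAR1; compound dosing: one-point dosing, 3 µM nominal final; schedule: dye loading 75 min at 37 °C, then 30 min room temperature; measured by: calcium fluorescence with Fluo-8; control set: vehicle and agonist controls; replication: n of 1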
OX1R antag-2: blocks the human orexin 1 receptor. inhibition, % at 6.6 µM. O43613. AID 485270. 330,000 tested, 1.8% active. OX1R-expressing cells, FRET antagonist read-out; in the data active means inhibition mostly above about 38%, no sharp cut-off; inactive means mostly below about 40%;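 further: 0% = agonist challenge alone and 100% = reference antagonist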
CHO parental Ca: counter-screen for OX1R antagonists: effect in parental CHO cells | parental CHO-K1, ATP-induced calcium, Fluo-8 fluorescence | inhibition, % at 5.6 µM | 330,000 tested, 0.63% active;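 active means inhibition above that plate's mean sample inhibition plus 3 SD, cut at about 26% in these data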;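 further: 0% = ATP-challenged DMSO wells and 100% = DMSO wells without ATP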
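Test system: untransfected parental CHO cell line. Compound: one dose, 5.6 µM nominal. Detection: intracellular calcium via Fluo-8 no-wash fluorescent dye. Measure: % inhibition. Benchmarks: ATP-challenged DMSO wells low, unchallenged DMSO wells high.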
GPR7 antag: human neuropeptides B/W receptor 1 antagonism. P48145. GPR7-expressing cells, fluorescence antagonist assay. inhibition, % at 4.4 µM. 290,000 tested, 1.1% active. AID 1861; in the data active means inhibition above about 16%, passing the limit was not always enough;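 further: cells stimulated with the agonist NPW; 0% = agonist with vehicle and 100% = vehicle without agonist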
An asterisk follows results filed as active; . = not tested or not shown. In the library only some 4.6% were active in any assay of this set; here they are far more common.

SMILES	TAAR1 agonist	OX1R antag-1	TAAR1 antag	OX1R antag-2	CHO parental Ca	GPR7 antag
COc1ccc(C2CC(=O)C(c3cc(OC)c(OC)c(OC)c3)=CN2Cc2ccccc2)cc1 (centres undefined)	-1.1	.	-12.1	.	.	.
CC(C)(C)n1nnnc1C(c1ccccc1)N1CCc2ccccc2C1 (centres undefined)	.	-14.9	.	3.2	-15.5	8.8
CCCCCn1cc(CCC(=O)Nc2ccc(Oc3cccnc3)cc2)c2ccccc21	-1.4	.	3.0	.	.	.
CCOC(=O)c1cn(CC)c2cc(Cl)c([N+](=O)[O-])cc2c1=O	0.0	-10.0	-4.0	54.8*	-1.9	-11.0
Cc1ccc(C)c(S(=O)(=O)N2CCCC2CNC(=O)c2ccc([N+](=O)[O-])cc2)c1 (centres undefined)	0.6	-31.0	-20.7	54.3*	-1.6	.
N#CC1=C(N)SC(N)=C(C#N)C1Cc1ccccc1	42.6*	36.3	37.7	38.7*	5.3	-1.5
O=C(COC(=O)c1ccccc1C(=O)c1ccccc1)Nc1ccc(SC(F)F)cc1	2.0	-4.0	18.5	10.8	-15.2	-13.1
CC(=O)N1CCN(c2ccc(NCc3ccc(-c4ccc(Br)cc4)o3)cc2)CC1	10.8	24.0	58.2*	16.8	10.3	.
CCOC(=O)[C@]12CCC=C1N(Cc1ccc(Cl)cc1Cl)C(=O)[C@H](CC(=O)NCC1CCCCC1)C2	-0.7	.	-16.5	.	.	.
COc1ccc(Cl)c2sc(NC(=O)C3=COCCO3)nc12	10.3	-13.6	-17.5	21.5	-14.5	.
CC1C(=O)N(Cc2cn(Cc3ccco3)nn2)CCS(=O)(=O)N1Cc1ccc(-c2ccc(F)cc2Cl)cc1 (centres undefined)	-1.7	.	-48.8	.	.	.
CN(C)c1ccc(/C=C2\CCC/C(=C\c3ccccc3)C2=O)cc1	18.7	36.6	17.7	23.6	50.8*	-1.5
CCN(CC)C(=O)CSc1nnc2nnc3cc(OC)ccc3n12	1.4	-6.3	-20.2	76.5*	-12.3	-5.2
COc1cc(OC)cc(-c2noc([C@@H]3O[C@H](CO)[C@@H](O)[C@H]3O)n2)c1	0.8	.	-6.6	.	.	.
N=c1oc2cc(O)ccc2cc1C(=O)Nc1ccc(Cl)cc1	8.1	15.2	8.2	17.0	8.3	9.3
O=C(CNC(=O)c1cc(Cl)cc([N+](=O)[O-])c1)NC1CC1	0.3	-0.4	10.0	47.8*	-5.2	.
O=C(NCC(c1ccco1)N1CCc2ccccc2C1)c1ccc(Cl)c([N+](=O)[O-])c1 (centres undefined)	4.2	-17.4	3.5	36.4	-15.4	.
Cc1ccccc1S(=O)(=O)N1CCCc2nc(-c3ccccc3)ccc21	-1.8	.	22.1	.	.	.
O=C1NC[C@@H](CCCCN2CCN(CCc3ccccc3)C(=O)C2=O)N(CCC2CCCCC2)C1=O	1.5	.	-2.1	.	.	.
O=C(Nc1ccc2ccccc2n1)c1ccccc1Br	-3.5	-2.9	-23.2	42.5*	-18.4	3.0
C[C@@H]1CN([C@@H](C)CO)C(=O)CCCn2nncc2CO[C@H]1CN(C)C(=O)Nc1cccc(Oc2ccccn2)c1	2.1	.	-5.4	.	.	.
COc1ccc(-c2[nH]ncc2-c2ccc(Cl)cc2)c(O)c1	1.9	19.6	11.5	11.5	71.8*	-4.7
COC(=O)[C@]1(CC(C)C)NC=C(C(=O)c2ccccc2)[C@@H]1c1cccc(C(F)(F)F)c1	-2.5	.	-10.4	.	.	.
CCN(CC)c1ccc(-c2nn3c(-c4ccccc4OC)nnc3s2)cc1	.	29.3	.	39.2*	30.3*	0.4
CCOC(=O)CN1C(=O)S/C(=C/c2ccc(O)c([N+](=O)[O-])c2)C1=O	7.1	-6.2	7.4	56.5*	-7.2	-2.6
SMILES	TAAR1 agonist	OX1R antag-1	TAAR1 antag	OX1R antag-2	CHO parental Ca	GPR7 antag
CCOC(=O)c1c(-c2ccccc2)oc2ccc(OC(C)=O)cc12	10.2	-1.6	6.1	64.0*	-8.8	-17.2
Cc1ccc(C)c(C(=O)COC(=O)c2n[nH]c3ccccc23)c1	1.0	-14.1	40.7	35.7*	-16.2	.
Cc1cc(C)c(C#N)c(SCc2ccccc2)n1	0.0	-13.7	-27.4	21.2	-0.8	-13.1
Cc1ccc(S(=O)(=O)Oc2ccccc2/C=C2/SC(=O)NC2=O)cc1	6.4	-18.4	13.6	37.8*	1.5	-19.0
COc1ccc(NC(=O)CN(C)C(=O)CN2C(=O)c3ccc([N+](=O)[O-])cc3C2=O)cc1	-0.5	0.1	-12.0	60.6*	7.3	-1.2
COc1cccc(NC(=O)CSc2nnc(-c3ccc(C)cc3)o2)c1	61.3*	-15.2	50.9*	15.0	-13.9	4.9
COC(=O)C1=C(C)N(Cc2ccccc2C(F)(F)F)C(=NCC2CC2)NC1CCc1ccccc1 (centres undefined)	15.3	.	3.9	.	.	.
O=C1c2cccc3cc([N+](=O)[O-])cc(c23)C(=O)N1c1ccccc1O	9.4	-21.5	-3.0	43.5*	-9.4	13.8
Cc1ccc(Sc2ccc([N+](=O)[O-])cc2[N+](=O)[O-])nc1	1.4	-34.3	-5.5	47.4	-19.5	-9.2
CO[C@H]1CN(C)C(=O)c2ccc(NS(=O)(=O)c3ccccc3F)cc2OC[C@H](C)NC[C@@H]1C	3.1	.	-12.0	.	.	.
CC(=O)c1cc(N2CCC(C(=O)O)CC2)ccc1[N+](=O)[O-]	9.0	-9.9	-0.1	66.8*	-17.9	-18.7
COC(=O)C1=C(C)N(Cc2ccccc2)C(=S)N[C@H]1c1cccc(C(F)(F)F)c1	5.6	18.9	55.6*	26.8	-11.6	.
c1ccc(CCN(Cc2ccccc2)Cc2nc(C3CC3)no2)cc1	38.0*	-49.3	-5.4	14.0	-27.1	0.9
O=C(CN1CCCCC1)Nc1nnc(-c2ccc([N+](=O)[O-])cc2)s1	25.9	-8.0	-8.0	58.0*	-2.6	3.0
Cc1ccc(S(=O)(=O)NC(=O)C2(C)CCN2C(=O)CC2CCCC2)cc1 (centres undefined)	0.1	.	-14.7	.	.	.
Cc1ccc(NC2=C(Cl)C(=O)OC2OC(=O)c2ccccc2)c(C)c1 (centres undefined)	2.8	-2.7	11.9	12.1	-1.4	-1.6
